Test results from EPA's CvTdb concentration-time database.

Assays:
Rat [1] = test: concentration in plasma after dosing; details: dosed: Wyeth-14643, 2.0 mg/kg, oral, Male, Sprague-Dawley
Rat [2] = test: concentration in plasma after dosing; details: dosed: Wyeth-14643, 2.0 mg/kg, oral, Male, Sprague-Dawley; remark: listed apart in the source
Rat [3] = test: concentration in plasma after dosing; details: 1 h; dosed: Wyeth-14643; 2.0 mg/kg; iv; Male; Sprague-Dawley
Rat [4] = test: concentration in heart after dosing; details: 6 h; dosed: Bis 2-Chloroethoxy Methane; 20 mg/kg; iv; Female; F344
Rat [5] = test: concentration in heart after dosing; details: 10 min; dosed: Bis 2-Chloroethoxy Methane; 20 mg/kg; iv; Male; F344
Rat [6] = test: concentration in heart after dosing; details: 6 h; dosed: Bis 2-Chloroethoxy Methane; 20 mg/kg; iv; Male; F344
Rat [7] = test: concentration in heart after dosing; details: 40 min; dosed: Bis 2-Chloroethoxy Methane; 20 mg/kg; iv; Female; F344
Rat [8] = test: concentration in plasma after dosing; details: 10 min; dosed: Bis 2-Chloroethoxy Methane; 20 mg/kg; iv; Male; F344
Rat [9] = test: concentration in plasma after dosing; details: 1 h; dosed: Bis 2-Chloroethoxy Methane; 20 mg/kg; iv; Female; F344
Rat [10] = test: concentration in plasma after dosing; details: 1 h; dosed: Bis 2-Chloroethoxy Methane; 20 mg/kg; iv; Female; F344; remark: listed apart in the source
Rat [11] = test: concentration in liver after dosing; details: 20 min; dosed: Bis 2-Chloroethoxy Methane; 20 mg/kg; iv; Male; F344
Rat [12] = test: concentration in liver after dosing; details: 40 min; dosed: Bis 2-Chloroethoxy Methane; 20 mg/kg; iv; Female; F344
Rat [13] = test: concentration in plasma after dosing; details: 0.5 h; dosed: Di-n-butyl phthalate; 100 mg/kg; oral; Male; Sprague-Dawley
Rat [14] = test: concentration in plasma after dosing; details: 6 h; dosed: Di-n-butyl phthalate; 20 mg/kg; iv; Male; Sprague-Dawley
Rat [15] = test: concentration in plasma after dosing; details: 3 h; dosed: Di-n-butyl phthalate; 100 mg/kg; oral; Male; Sprague-Dawley
Rat [16] = test: concentration in liver after dosing; details: 864 h; dosed: Perfluorodecanoic acid; 10 mg/kg; oral; Female; Harlan Sprague Dawley
Rat [17] = test: concentration in brain after dosing; details: 864 h; dosed: Perfluorodecanoic acid; 10 mg/kg; oral; Male; Harlan Sprague Dawley
Rat [18] = test: concentration in liver after dosing; details: 1848 h; dosed: Perfluorodecanoic acid; 10 mg/kg; oral; Female; Harlan Sprague Dawley
Rat [19] = test: concentration in plasma after dosing; details: dosed: Perfluorodecanoic acid, 2 mg/kg, iv, Male, F344
Rat [20] = test: concentration in kidney after dosing; details: 864 h; dosed: Perfluorodecanoic acid; 10 mg/kg; oral; Female; Harlan Sprague Dawley
Rat [21] = test: concentration in plasma after dosing; details: dosed: Perfluorodecanoic acid, 2 mg/kg, iv, Male, F344; remark: listed apart in the source
Rat [22] = test: concentration in plasma after dosing; details: dosed: Perfluorodecanoic acid, 2 mg/kg, oral, Male, Harlan Sprague Dawley
Rat [23] = test: concentration in plasma after dosing; details: 3 h; dosed: Primidone; 80 mg/kg; oral; Female; F344
Rat [24] = test: concentration in heart after dosing; details: 10 min; dosed: Thiodiglycolic Acid; 20 mg/kg; iv; Male; F344
Rat [25] = test: concentration in thymus after dosing; details: 4 h; dosed: Thiodiglycolic Acid; 20 mg/kg; iv; Male; Harlan Sprague Dawley
Rat [26] = test: concentration in plasma after dosing; details: 2 h; dosed: Thiodiglycolic Acid; 20 mg/kg; iv; Male; Harlan Sprague Dawley
Rat [27] = test: concentration in liver after dosing; details: 40 min; dosed: Thiodiglycolic Acid; 20 mg/kg; iv; Female; Harlan Sprague Dawley
Rat [28] = test: concentration in liver after dosing; details: 4 h; dosed: Thiodiglycolic Acid; 20 mg/kg; iv; Male; Harlan Sprague Dawley
Rat [29] = test: concentration in heart after dosing; details: 6.667 h; dosed: Thiodiglycolic Acid; 20 mg/kg; iv; Female; Harlan Sprague Dawley
Rat [30] = test: concentration in liver after dosing; details: 40 min; dosed: Thiodiglycolic Acid; 20 mg/kg; iv; Male; Harlan Sprague Dawley
Rat [31] = test: concentration in plasma after dosing; details: dosed: dichloroacetic acid, 10 mg/kg, oral, Male, Harlan Sprague Dawley
Rat [32] = test: concentration in plasma after dosing; details: dosed: dichloroacetic acid, 60 mg/kg, iv, Female, Harlan Sprague-Dawley
Rat [33] = test: concentration in plasma after dosing; details: dosed: dichloroacetic acid, 100 mg/kg, oral, Male, F344
dog = test: concentration in urine after dosing; details: dosed: trichloroethylene, 100 ppm, inhalation, duration: 6 hr, male, beagle
Method in brief: (§1)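 Points were largely digitised from plot screenshots with WebPlotDigitizer or otherwise copied from tables, and they remain in the units each source reported. They come from published in vivo toxicokinetic studies and two structured collections. Sampling and analytical methods follow each source and were often not reported.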

human = test: concentration in urine after dosing; details: dosed: trichloroethylene, inhalation, duration: 2 hr - 20 min
Method in brief: as §1

Cc1cccc(Nc2cc(Cl)nc(SCC(=O)O)n2)c1C
concentration in plasma [µg/mL]
Details	0.5 h	1 h	5 h	6 h
Rat [1]	1.23	–	0.529	–
Rat [2]	–	0.513	–	0.169

Details	concentration in plasma [µg/mL]
Rat [3]	2.38

ClCCOCOCCCl [Bis 2-Chloroethoxy Methane]
Details	concentration in heart [ng/g]	concentration in liver [ng/g]	concentration in plasma [ng/mL]
Rat [4]	28.6	–	–
Rat [5]	12300	–	–
Rat [6]	19.3	–	–
Rat [7]	5350	–	–
Rat [8]	–	–	11000
Rat [9]	–	–	900
Rat [10]	–	–	1240
Rat [11]	–	3690	–
Rat [12]	–	636	–

CCCCOC(=O)c1ccccc1C(=O)O [Mono-n-butyl phthalate]
Details	concentration in plasma [µg/mL]
Rat [13]	29.7
Rat [14]	1.11
Rat [15]	1.19

O=C(O)C(F)(F)C(F)(F)C(F)(F)C(F)(F)C(F)(F)C(F)(F)C(F)(F)C(F)(F)C(F)(F)F [Perfluorodecanoic acid]
Details	concentration in brain [ng/g]	concentration in kidney [ng/g]	concentration in liver [ng/g]
Rat [16]	–	–	43600
Rat [17]	867	–	–
Rat [18]	–	–	27400
Rat [20]	–	18600	–

Details	concentration in plasma [ng/mL]
Rat [19], 24 h	5510
Rat [19], 1848 h	410
Rat [21], 24 h	5820
Rat [21], 1848 h	764
Rat [22], 1 h	4920
Rat [22], 192 h	5100
Rat [22], 2520 h	882

CCC1(c2ccccc2)C(=O)NC(=O)NC1=O [Phenobarbital]
Details	concentration in plasma [µg/mL]
Rat [23]	1

O=C(O)CSCC(=O)O [Thiodiglycolic Acid]
Details	concentration in heart [ng/g]	concentration in liver [ng/g]	concentration in plasma [ng/mL]	concentration in thymus [ng/g]
Rat [24]	8260	–	–	–
Rat [25]	–	–	–	1490
Rat [26]	–	–	790	–
Rat [27]	–	92500	–	–
Rat [28]	–	70900	–	–
Rat [29]	262	–	–	–
Rat [30]	–	183000	–	–

O=C(O)C(Cl)Cl [dichloroacetic acid]
Details	concentration in plasma [µg/mL]
Rat [31], 5 min	0.621
Rat [31], 40 min	0.137
Rat [32], 1 h	16.8
Rat [32], 2 h	1.34
Rat [33], 4 h	55.6
Rat [33], 10 min	11.9

O=C(O)C(Cl)(Cl)Cl [trichloroacetic acid]
dog
Details	concentration in urine [µg/mL]
24 h	32.6
48 h	92.8
72 h	204
96 h	386
120 h	228

concentration in urine [mg/kg], human
Details	2.667 h	6.667 h	10.67 h	19.67 h
1348 mg	6.6	14.2	15.6	21.1
1681 mg	4.3	10.6	22.2	24.9
3907 mg	3	14.2	22.9	26.7
